Measurements gathered from unrelated publications.
Each line is one published result; the experiments were not run side by side.
ATAD2B: ATPase family AAA domain-containing protein 2B (ATAD2B, Homo sapiens, UniProt Q9ULI0)
KDM1A: Lysine-specific histone demethylase 1A (KDM1A, Homo sapiens, UniProt O60341)
BRD3 BD1: Bromodomain-containing protein 3, BD1 (BRD3, Homo sapiens, UniProt Q15059)
PDE5A: cGMP-specific 3',5'-cyclic phosphodiesterase (PDE5A, Homo sapiens, UniProt O76074)

Compound | target | test | setting | measurement | result
NS(=O)(=O)c1ccc(Nc2nc(-c3ccc(F)cc3)c3ccccc3n2)cc1 | ATAD2B | binding, competition with immobilised ligand | 1 µM | remaining binding | 76%
CN1CCN(C(=O)[C@H](CCCN[C@@H]2C[C@H]2c2ccc(F)cc2)NC(=O)c2ccc(-n3ccnn3)cc2)CC1 | KDM1A | enzyme activity, inhibitor | – | kinact | 0.018 s⁻¹
Oc1ccc(-c2nc(-c3ccncc3)c(-c3ccc(F)cc3)[nH]2)cc1 | BRD3 BD1 | thermal stability, DSF | 10 µM | ΔTm | 0.72 °C
CC(=O)N[C@H](C(=O)N[C@H](C(=O)N[C@@H](Cc1ccccc1)C(=O)N[C@H](C(=O)N[C@@H](CO)C(=O)N[C@@H](Cc1c[nH]c2ccccc12)C(=O)N[C@@H](CCC(=O)O)C(=O)N[C@@H](CCC(=O)O)C(=O)N[C@@H](Cc1ccc(O)cc1)C(=O)N[C@@H](CC(C)C)C(=O)N[C@@H](CC(=O)O)C(=O)N[C@@H](Cc1c[nH]c2ccccc12)C(=O)N[C@H](C(N)=O)C(C)C)[C@@H](C)O)C(C)C)[C@@H](C)O | Proprotein convertase subtilisin/kexin type 9 (PCSK9, Homo sapiens, UniProt Q8NBP7) | binding, SPR | – | koff | 0.173 s⁻¹
CC(C)(C)N1C(=O)[C@H]2Cc3c([nH]c4ccccc34)[C@H](c3cccnc3)N2C1=O | PDE5A | enzyme activity, inhibitor, FP | 50 µM | inhibition | 89%
Cc1cnc(Nc2ccc(OCCN3CCCC3)cc2)nc1Nc1cccc(S(=O)(=O)NC(C)(C)C)c1 | ATAD2B | thermal stability, DSF | 10 µM | ΔTm | -0.06 °C
O=C(O)c1ccc(CN2CCC(CN[C@@H]3C[C@H]3c3ccccc3)CC2)cc1 | KDM1A | enzyme activity, inhibitor | – | kinact | 0.013 s⁻¹
C[S+]([O-])c1ccc(-c2nc(-c3ccncc3)c(-c3ccc(F)cc3)[nH]2)cc1 (stereo not shown) | BRD3 BD1 | thermal stability, DSF | 10 µM | ΔTm | 1.43 °C
O=C(c1ccc(F)cc1)N(Cc1ccccc1)C1CCCCC1 | Endothelin-1 receptor (EDNRA, Homo sapiens, UniProt P25101) | cell-free assay | 10 µM | inhibition | 0%
COC(=O)[C@@H]1Cc2c([nH]c3ccccc23)[C@H](c2ccc(OC)c(OC)c2)N1C(=O)CCl | PDE5A | enzyme activity, inhibitor, FP | 50 µM | inhibition | 48%
Cc1cc2c(cc1N1C(=O)c3cccc4c(Cl)ccc(c34)C1=O)n(C)c(=O)n2C | Bromodomain-containing protein 3, BD2 (BRD3, Homo sapiens, UniProt Q15059) | thermal stability, DSF | 10 µM | ΔTm | 0.1 °C
COc1cc(Cl)c(C(=O)N[C@@H](CN[C@H]2CC[C@@H](N)CC2)Cc2ccc(C#N)cc2)cc1-c1ccc(CN[C@H](C)c2ccc(C)cc2)o1 | Testis-specific serine/threonine-protein kinase 4 (TSSK4, Homo sapiens, UniProt Q6SA08) | enzyme activity, inhibitor | 1 µM | remaining activity | 98%
Nc1ncnc2occ(-c3ccc(NC(=O)Nc4cc(C(F)(F)F)ccc4F)cc3)c12 | Cyclin-dependent kinase 15 (CDK15, Homo sapiens, UniProt Q96Q40) | cell-free assay, inhibitor | 20 µM | remaining signal | 1.1%
